# Laboratory results as given in PMC6694902 (Journal of Taibah University Medical Sciences, 2017).
# Values joined by “and” are separate entries in the source; they are usually repeats but may differ in a detail not shown here. Equal values may be shown once.
# How the values were obtained:
# [1] = system: Klebsiella pneumoniae (MTCC 109); conditions: reported earlier by the authors ref 6; cited from earlier work
# [2] = system: Cryptococcus neoformans; experiment: Minimum inhibitory concentration; assay type: cell-based; conditions: 31.25–500 µg/mL tested, 37 °C, 18–24 h
# How it was run: (§1)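 MIC was determined in agar wells on Sabouraud dextrose agar seeded with the fungal strain (McFarland 0.5, 1.5 × 10^6 CFU/mL). DMF stocks at 1 mg/mL were diluted two-fold to five levels (31.25–500 µg/mL) and loaded into wells, with fluconazole as reference. After 18–24 h at 37 °C, the lowest inhibitory concentration was taken as the MIC.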
# [3] = system: Candida albicans (MTCC 3017); experiment: Agar well diffusion, zone of inhibition; assay type: cell-based; conditions: mean ± S.D., n = 6
# How it was run: (§2)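 Agar well diffusion on Sabouraud dextrose agar. C. albicans MTCC 3017 came from IMTECH; C. neoformans was an Utkal University strain. Plates were seeded with 1.5 × 10^6 CFU/mL suspensions (McFarland 0.5). Test compounds were dissolved in DMF (1 mg/mL stock) and loaded into wells, with fluconazole as reference. Incubation was 37 °C for 18–24 h, and zones were measured.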
# [4] = system: Escherichia coli (res); experiment: Agar well diffusion, zone of inhibition; assay type: cell-based; conditions: mean ± S.D., n = 6; resistant to norfloxacin, ofloxacin, ampicillin, cefixime, nitrofurantoin
# How it was run: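 Clinical isolate from a faecal sample (Bhubaneswar hospital). Nutrient agar plates were seeded with a 1.5 × 10^6 CFU/mL suspension matched to McFarland 0.5. Test compound was loaded into the agar wells from a DMF stock (1 mg/mL). Plates were incubated at 37 °C for 18–24 h and the inhibition zone was read. Amoxicillin and ampicillin were the reference antibiotics.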
# [5] = system: Staphylococcus aureus (res); experiment: Minimum inhibitory concentration; assay type: cell-based; conditions: 31.25–500 µg/mL tested, 37 °C, 18–24 h
# How it was run: (§3)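 MIC was determined in nutrient agar wells seeded with bacteria (McFarland 0.5, 1.5 × 10^6 CFU/mL). E. coli (res) and S. aureus (res) were clinical isolates; K. pneumoniae was MTCC 109. DMF stocks at 1 mg/mL were diluted two-fold to five levels (31.25–500 µg/mL) in wells, with amoxicillin and ampicillin as references. Plates were incubated at 37 °C for 18–24 h.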
# [6] = system: Klebsiella pneumoniae (MTCC 109); experiment: Minimum inhibitory concentration; assay type: cell-based; conditions: 31.25–500 µg/mL tested, 37 °C, 18–24 h
# How it was run: as §3
# [7] = system: Staphylococcus aureus (res); experiment: Agar well diffusion, zone of inhibition; assay type: cell-based; conditions: mean ± S.D., n = 6; resistant to norfloxacin, ofloxacin, ampicillin, cefotaxime
# How it was run: (§4)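 Agar well diffusion on nutrient agar. K. pneumoniae MTCC 109 came from IMTECH; S. aureus (res) was an Utkal University isolate. Plates were seeded with 1.5 × 10^6 CFU/mL suspensions (McFarland 0.5). Test compounds were dissolved in DMF (1 mg/mL stock) and placed in wells, with amoxicillin and ampicillin as references. Plates were kept at 37 °C for 18–24 h, then zones were read.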
# [8] = system: Escherichia coli (res); experiment: Minimum inhibitory concentration; assay type: cell-based; conditions: 31.25–500 µg/mL tested, 37 °C, 18–24 h
# How it was run: as §3
# [9] = DPPH radical scavenging assay; assay type: biochemical; conditions: mean ± S.D., n = 3; for IC50 (DPPH radical scavenging): graphically determined
# How it was run: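 DPPH scavenging, a modified method, was read as absorbance at 517 nm for test compounds at several concentrations. BHT served as standard, and DPPH in methanol served as control. Percent inhibition was calculated from control and sample absorbances, and IC50 was obtained graphically. Data were analysed by one-way ANOVA with Dunnett's post hoc test.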
# [10] = system: Klebsiella pneumoniae (MTCC 109); experiment: Agar well diffusion, zone of inhibition; assay type: cell-based; conditions: mean ± S.D., n = 6
# How it was run: as §4
# [11] = system: Candida albicans (MTCC 3017); experiment: Minimum inhibitory concentration; assay type: cell-based; conditions: 31.25–500 µg/mL tested, 37 °C, 18–24 h
# How it was run: as §1
# [12] = system: Cryptococcus neoformans; experiment: Agar well diffusion, zone of inhibition; assay type: cell-based; conditions: mean ± S.D., n = 6
# How it was run: as §2
Compound,antibacterial activity against K. pneumoniae [1],"Minimum inhibitory concentration (MIC), C. neoformans [2]","zone of inhibition, C. albicans [3]","zone of inhibition, E. coli (res) [4]","Minimum inhibitory concentration (MIC), S. aureus (res) [5]","Minimum inhibitory concentration (MIC), K. pneumoniae [6]","zone of inhibition, S. aureus (res) [7]","Minimum inhibitory concentration (MIC), E. coli (res) [8]",% Inhibition (DPPH) ([9]; Conc. 10 μg/mL),% Inhibition (DPPH) ([9]; Conc. 30 μg/mL),% Inhibition (DPPH) ([9]; Conc. 50 μg/mL),% Inhibition (DPPH) ([9]; Conc. 70 μg/mL),IC50 (DPPH radical scavenging) [9],"zone of inhibition, K. pneumoniae [10]","Minimum inhibitory concentration (MIC), C. albicans [11]","zone of inhibition, C. neoformans [12]"
"COc1ccc(/N=C/c2cc(/N=N/c3cccc([N+](=O)[O-])c3)ccc2[O][Co][O]c2ccc(/N=N/c3cccc([N+](=O)[O-])c3)cc2/C=N/c2ccc(OC)cc2)cc1 [5a(Co Lig2), bis[2-{(E)-(4-methoxyphenylimino)methyl}-4-{(E)-(3-nitrophenyl)diazenylphenoxy}cobalt]]",significant antibacterial activity,,,,,,,,,,,,,,,
Bis[{4-((4-bromo-3-methylphenyl)diazenyl)-2-((4-phenylthiazol-2-limino)methyl)phenoxy}] cobalt [Compound 6a],,125 µg/mL,12.83 ± 2.23 mm,16.67 ± 2.34 mm and 16.67 ± 2.34^∗ mm,31.25 µg/mL,31.25 µg/mL,20.83 ± 1.84 mm and 20.83 ± 1.84^∗ mm,31.25 µg/mL,29.72 ± 0.07%,43.32 ± 0.11%,63.44 ± 0.07 %,83.02 ± 0.06%,36 ± 0.56 µg/mL,16.17 ± 1.94 mm and 16.17 ± 1.94^∗ mm,31.25 µg/mL,13.67 ± 2.94 mm
"Cc1cc(N=Nc2ccc([O][Cu][O]c3ccc(N=Nc4ccc(Br)c(C)c4)cc3C=Nc3nc(-c4ccccc4)cs3)c(C=Nc3nc(-c4ccccc4)cs3)c2)ccc1Br [Compound 6b, Bis[{4-((4-bromo-3-methylphenyl)diazenyl)-2-((4-phenylthiazol-2-ylimino)methyl)phenoxy}] copper,]",,250 µg/mL,13.33 ± 2.34 mm,15.83 ± 1.84^∗ mm,31.25 µg/mL,31.25 µg/mL,18.33 ± 1.75^∗ mm,31.25 µg/mL,28.43 ± 0.07%,41.83 ± 0.02%,51.41 ± 0.05%,79.97 ± 0.06%,48 ± 0.89 µg/mL,16 ± 2.37^∗ mm,125 µg/mL,12.67 ± 1.51 mm
